This note sets out measurements from the M2OR odorant receptor database.

Holding throughout (settings): stereoisomer not certain
One test concerns the target T1, UniProt E9PZ66.
T1 sequence (whole entry): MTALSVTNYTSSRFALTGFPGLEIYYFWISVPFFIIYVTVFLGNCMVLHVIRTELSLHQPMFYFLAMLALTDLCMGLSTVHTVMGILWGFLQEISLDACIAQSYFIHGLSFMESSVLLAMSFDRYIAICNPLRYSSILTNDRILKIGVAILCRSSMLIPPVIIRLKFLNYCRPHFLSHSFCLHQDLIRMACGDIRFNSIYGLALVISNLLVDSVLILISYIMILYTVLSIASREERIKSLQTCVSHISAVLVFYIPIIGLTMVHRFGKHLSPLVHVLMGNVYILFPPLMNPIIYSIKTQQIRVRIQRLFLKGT
The procedure, abridged: (§1)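 Whether a receptor–molecule pair is responsive (active) rests on the original authors' judgment that its measured signal was statistically different from baseline. Pairs without that judgment are non-responsive (inactive). Sources used varied assay methods, commonly transient luciferase assays in mammalian cell lines.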

The next test concerns the target T2, UniProt E9Q4X7.
T2 sequence (whole entry): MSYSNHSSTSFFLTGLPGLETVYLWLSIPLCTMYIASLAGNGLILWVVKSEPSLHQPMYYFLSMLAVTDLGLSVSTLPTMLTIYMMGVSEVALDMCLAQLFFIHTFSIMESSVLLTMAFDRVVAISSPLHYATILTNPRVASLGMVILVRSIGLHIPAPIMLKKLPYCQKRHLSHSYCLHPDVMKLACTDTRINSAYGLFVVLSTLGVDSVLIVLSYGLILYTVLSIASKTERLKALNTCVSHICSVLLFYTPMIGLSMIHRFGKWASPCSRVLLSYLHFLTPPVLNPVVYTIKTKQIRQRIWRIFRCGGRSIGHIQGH
Summed up: as §1

The next test addresses T3, UniProt E9Q546.
T3 sequence (whole entry): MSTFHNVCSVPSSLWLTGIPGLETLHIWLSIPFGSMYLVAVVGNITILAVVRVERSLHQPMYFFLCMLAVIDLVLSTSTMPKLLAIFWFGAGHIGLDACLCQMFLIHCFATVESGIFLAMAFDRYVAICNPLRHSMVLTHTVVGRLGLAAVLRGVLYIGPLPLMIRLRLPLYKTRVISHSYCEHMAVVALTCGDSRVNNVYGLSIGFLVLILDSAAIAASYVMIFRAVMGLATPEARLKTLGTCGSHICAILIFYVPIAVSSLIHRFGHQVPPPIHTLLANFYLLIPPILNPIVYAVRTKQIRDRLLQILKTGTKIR
The procedure, abridged:
as §1

The next test concerns the target T4, UniProt E9Q6Z7.
T4 sequence (whole entry): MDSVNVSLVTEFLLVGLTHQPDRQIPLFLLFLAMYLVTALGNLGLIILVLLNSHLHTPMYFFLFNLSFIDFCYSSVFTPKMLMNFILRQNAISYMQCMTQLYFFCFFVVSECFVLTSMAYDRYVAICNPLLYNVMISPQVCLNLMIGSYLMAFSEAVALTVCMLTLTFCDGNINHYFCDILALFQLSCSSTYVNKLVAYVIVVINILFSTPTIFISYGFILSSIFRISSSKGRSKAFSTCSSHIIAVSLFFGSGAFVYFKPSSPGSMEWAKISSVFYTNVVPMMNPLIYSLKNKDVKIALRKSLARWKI
The procedure, abridged: as §1

The target in another test is T5, UniProt E9QAT7.
T5 sequence (whole entry): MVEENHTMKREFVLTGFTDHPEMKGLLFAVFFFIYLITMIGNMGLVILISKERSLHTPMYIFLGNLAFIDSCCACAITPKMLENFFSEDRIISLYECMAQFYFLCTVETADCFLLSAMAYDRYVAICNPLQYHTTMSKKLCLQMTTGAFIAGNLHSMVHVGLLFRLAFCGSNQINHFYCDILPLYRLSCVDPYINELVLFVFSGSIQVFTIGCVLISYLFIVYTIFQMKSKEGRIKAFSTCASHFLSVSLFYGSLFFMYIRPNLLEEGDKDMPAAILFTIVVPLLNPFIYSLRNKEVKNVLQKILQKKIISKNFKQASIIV
The procedure, abridged: as §1

The target in a further test is T6, UniProt E9Q9Z6.
T6 sequence (whole entry): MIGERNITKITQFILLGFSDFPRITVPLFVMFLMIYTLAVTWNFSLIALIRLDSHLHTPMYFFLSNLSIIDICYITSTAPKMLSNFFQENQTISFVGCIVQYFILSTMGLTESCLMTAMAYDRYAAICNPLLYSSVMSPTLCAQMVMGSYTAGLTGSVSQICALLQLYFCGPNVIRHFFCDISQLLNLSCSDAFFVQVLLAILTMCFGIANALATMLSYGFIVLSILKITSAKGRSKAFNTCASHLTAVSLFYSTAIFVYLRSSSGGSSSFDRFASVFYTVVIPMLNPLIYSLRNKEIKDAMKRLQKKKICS
Summed up: as §1

The next test concerns the target T7, UniProt K7N609.
T7 sequence (whole entry): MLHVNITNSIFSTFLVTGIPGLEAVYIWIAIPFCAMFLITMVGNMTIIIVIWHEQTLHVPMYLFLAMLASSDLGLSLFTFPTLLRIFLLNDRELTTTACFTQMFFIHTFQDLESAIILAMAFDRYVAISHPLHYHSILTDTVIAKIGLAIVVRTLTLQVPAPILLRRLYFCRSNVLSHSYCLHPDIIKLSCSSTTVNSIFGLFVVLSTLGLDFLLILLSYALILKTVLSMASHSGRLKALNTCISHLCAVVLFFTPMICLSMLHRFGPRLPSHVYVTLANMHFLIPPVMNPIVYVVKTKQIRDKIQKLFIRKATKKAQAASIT
The procedure, abridged: as §1
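Note: active if original authors judged signal statistically different from baseline.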

Consider `COc1nccnc1C`, for which the “odorant receptor agonist call” value with UniProt E9PZ66, with UniProt E9Q4X7, with UniProt E9Q546 and with UniProt E9Q6Z7 was “inactive” each time.
As for `CC(=O)OCc1ccc2c(c1)OCO2`, the “odorant receptor agonist call” value with UniProt E9PZ66, with UniProt E9Q4X7, in the test with UniProt E9Q546 and with UniProt E9Q6Z7 was “inactive” throughout.
On to `CCCCCCCOC(=O)C(C)C`, for which the “odorant receptor agonist call” value with UniProt E9PZ66, with UniProt E9Q4X7, with UniProt E9Q546 and in the test with UniProt E9Q6Z7 was “inactive” in each case.
Turning to `C=C(C)C1CC=C(C)CC1` (centres undefined), the “odorant receptor agonist call” value with UniProt E9PZ66, with UniProt E9Q4X7, in the test with UniProt E9Q546 and in the test with UniProt E9Q6Z7 was “inactive” each time.
On to `CCCCCCC=CC=O`, for which the “odorant receptor agonist call” value in the test with UniProt E9PZ66, with UniProt E9Q4X7, in the test with UniProt E9Q546 and with UniProt E9Q6Z7 was “inactive” each time.
For the compound `Cc1c(C)c(C)c(C=O)c(C)c1C`, the “odorant receptor agonist call” value in the test with UniProt E9PZ66, with UniProt E9Q4X7, in the test with UniProt E9Q546 and with UniProt E9Q6Z7 was “inactive” throughout.
For the compound `CCSSCC`, the “odorant receptor agonist call” value in the test with UniProt E9PZ66, with UniProt E9Q4X7, with UniProt E9Q546 and with UniProt E9Q6Z7 was “inactive” each time.
With `CC(=O)OC1(C)CCC23CC1C(C)(C)C2CCC3C` (centres undefined), the “odorant receptor agonist call” value with UniProt E9PZ66, with UniProt E9Q4X7, with UniProt E9Q546 and with UniProt E9Q6Z7 was “inactive” each time.
For the compound `OCCc1ccccc1`, the “odorant receptor agonist call” value with UniProt E9PZ66, with UniProt E9Q4X7, with UniProt E9Q546 and in the test with UniProt E9Q6Z7 was “inactive” each time.
Regarding `CCCCCC(C)O` (centres undefined), the “odorant receptor agonist call” value in the test with UniProt E9PZ66, with UniProt E9Q4X7, with UniProt E9Q546 and with UniProt E9Q6Z7 was “inactive” in each case.
In the case of `CC1(C)CC(=O)CC(=O)C1`, the “odorant receptor agonist call” value with UniProt E9PZ66, in the test with UniProt E9Q4X7, with UniProt E9Q546 and with UniProt E9Q6Z7 was “inactive” in each case.
With `COc1cnccn1`, the “odorant receptor agonist call” value with UniProt E9PZ66, with UniProt E9Q4X7, with UniProt E9Q546, in the test with UniProt E9Q6Z7 and in the test with UniProt E9QAT7 was “inactive” in each case.
As for `CCCCCCC(C=O)=Cc1ccccc1`, the “odorant receptor agonist call” value in the test with UniProt E9PZ66, with UniProt E9Q4X7, in the test with UniProt E9Q546 and with UniProt E9Q6Z7 was “inactive” throughout.
For `CCc1ncc(C)nc1CC`, the “odorant receptor agonist call” value with UniProt E9PZ66, with UniProt E9Q4X7, in the test with UniProt E9Q546 and with UniProt E9Q6Z7 was “inactive” in each case. The “odorant receptor agonist call” value with UniProt E9QAT7 was “active”.
As for `Cc1ccccc1OC(=O)C(C)C`, the “odorant receptor agonist call” value with UniProt E9PZ66, with UniProt E9Q4X7, with UniProt E9Q546 and with UniProt E9Q6Z7 was “inactive” each time.
Take `CC=Cc1ccc(OC)cc1`: the “odorant receptor agonist call” value with UniProt E9PZ66, in the test with UniProt E9Q4X7, in the test with UniProt E9Q546 and in the test with UniProt E9Q6Z7 was “inactive” each time.
For `CC1CC=CCCCCCCCCCC(=O)C1` (centres undefined), the “odorant receptor agonist call” value in the test with UniProt E9PZ66, with UniProt E9Q4X7, in the test with UniProt E9Q546 and with UniProt E9Q6Z7 was “inactive” each time. Besides, the “odorant receptor agonist call” value in the test with UniProt E9Q9Z6 was “active”.
Take `C=C(C)C1CCC(C)C(=O)C1` (centres undefined): the “odorant receptor agonist call” value with UniProt E9PZ66, in the test with UniProt E9Q4X7, with UniProt E9Q546, in the test with UniProt E9Q6Z7 and with UniProt K7N609 was “inactive” each time.
Take `O=C(OCc1ccccc1)c1ccccc1O`: the “odorant receptor agonist call” value in the test with UniProt E9PZ66, with UniProt E9Q4X7, with UniProt E9Q546 and in the test with UniProt E9Q6Z7 was “inactive” each time.
In the case of `OCCCCCCCCCO`, the “odorant receptor agonist call” value in the test with UniProt E9PZ66, with UniProt E9Q4X7, with UniProt E9Q546 and with UniProt E9Q6Z7 was “inactive” each time.
`CCN(CC)CC`: the “odorant receptor agonist call” value in the test with UniProt E9PZ66, with UniProt E9Q4X7, with UniProt E9Q546 and with UniProt E9Q6Z7 was “inactive” in each case.
As for `CCC(C)O` (centres undefined), the “odorant receptor agonist call” value with UniProt E9PZ66, with UniProt E9Q4X7, with UniProt E9Q546 and in the test with UniProt E9Q6Z7 was “inactive” throughout.
For the compound `CCCCCC=CCCC=O`, the “odorant receptor agonist call” value with UniProt E9PZ66, with UniProt E9Q546 and with UniProt E9Q6Z7 was “inactive” each time. Further, the “odorant receptor agonist call” value with UniProt E9Q4X7 was “active”.
On to `COc1ccccc1`, for which the “odorant receptor agonist call” value with UniProt E9PZ66, with UniProt E9Q4X7, with UniProt E9Q546 and with UniProt E9Q6Z7 was “inactive” in each case.
For the compound `CCc1nccnc1CC`, the “odorant receptor agonist call” value in the test with UniProt E9PZ66, with UniProt E9Q4X7, with UniProt E9Q546 and with UniProt E9Q6Z7 was “inactive” throughout. Also, the “odorant receptor agonist call” value with UniProt E9QAT7 is “active”.
`C1CCOC1`: the “odorant receptor agonist call” value with UniProt E9PZ66, with UniProt E9Q4X7, with UniProt E9Q546 and in the test with UniProt E9Q6Z7 was “inactive” each time.
As for `CCC(C)c1nccnc1OC` (centres undefined), the “odorant receptor agonist call” value in the test with UniProt E9PZ66, with UniProt E9Q4X7, in the test with UniProt E9Q546, in the test with UniProt E9Q6Z7 and with UniProt E9QAT7 was “inactive” in each case.
